Our source for the Kd values is BindingDB's records for doi:10.1021/jm950716i (Cortech, 1996).

SMILES strings stand for the structures.

In this assay the target is T1, B2 bradykinin receptor (Rattus norvegicus, UniProt P25023).
T1 sequence (P25023 whole entry): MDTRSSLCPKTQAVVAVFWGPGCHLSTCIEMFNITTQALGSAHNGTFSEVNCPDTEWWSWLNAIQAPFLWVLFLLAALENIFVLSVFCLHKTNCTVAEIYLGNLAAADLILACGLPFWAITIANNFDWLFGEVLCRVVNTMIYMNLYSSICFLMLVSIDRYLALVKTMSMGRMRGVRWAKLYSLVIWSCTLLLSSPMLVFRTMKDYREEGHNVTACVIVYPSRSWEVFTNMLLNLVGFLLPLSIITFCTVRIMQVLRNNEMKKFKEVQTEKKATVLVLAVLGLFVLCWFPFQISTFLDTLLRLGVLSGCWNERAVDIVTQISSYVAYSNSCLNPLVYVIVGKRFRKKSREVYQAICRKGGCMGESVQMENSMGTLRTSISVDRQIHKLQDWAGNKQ
Kind of assay: In vitro Bradykinin receptor B2 antagonist activity by using rat uterus functional assay. An outline of the steps: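 Uterine horns from female Sprague-Dawley rats primed with stilbesterol (100 μg/kg) 18 h earlier. Tissue held at 1 g tension in De Jalon's solution, 31 °C, aerated. […] Potency by Arunlakshana-Schild analysis.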

The term Kd denotes the constant that tells how readily two partners part at equilibrium. A high value points to lower affinity. In the case of `N=C(N)NCCCCC(=O)N1CCC[C@@H]1C(=O)N1C[C@@H](O)C[C@@H]1C(=O)NCC(=O)N[C@@H](Cc1cccs1)C(=O)N[C@@H](CO)C(=O)N1Cc2ccccc2C[C@@H]1C(=O)N(CC(=O)N[C@@H](CCCNC(=N)N)C(=O)O)C1CCCCC1`, the Kd came out at 22.4 nM.
